Source: ChEMBL document CHEMBL3627646, “Synthesis and biological activity of amino acid derivatives of avarone and its model compound” (Bioorg Med Chem, 2015)
≈ marks a conversion by molar mass, not a printed value. Calls of active or inactive are those of the source. The rule behind the calls is not given here.

Legend:
[1] = system: MRC5; assay: Cytotoxicity against human MRC5 cells; assay type: cell-based
[2] = system: Micrococcus flavus; assay: Antibacterial activity against Micrococcus flavus ATCC 10240 after 24 hrs by microbroth double dilution method; assay type: functional; settings: ATCC 10240, 24 h
Method in brief: (§1)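 Microbroth double dilution in Mueller Hinton broth; compound stock 10 mg/mL in DMSO serially halved across rows. Wells inoculated with 10 μL culture at 10^6 cells/mL, incubated 37 °C for 24 h. Amikacin row as positive control, DMSO row as negative control. MIC taken as lowest concentration inhibiting bacterial growth.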

[3] = system: Artemia salina; assay: Cytotoxicity in Brine shrimp assessed as nauplii mortality after 24 hrs; assay type: organism-based; settings: in vivo
Method in brief: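 Artemia salina eggs hatched in aerated tap water with dried yeast at 18–20 °C under illumination for 48 h, and freshly hatched nauplii were used. Compounds in DMSO (0.01–1 mg) were added to 950 µL artificial seawater containing 10–20 nauplii, with 5% final DMSO. After 24 h under illumination at room temperature, dead and surviving nauplii were counted and statistically analysed.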

[4] = system: Saccharomyces cerevisiae; assay: Antifungal activity against Saccharomyces cerevisiae ATCC 9763 after 24 hrs by microbroth double dilution method; assay type: functional; settings: ATCC 9763, 24 h
[5] = system: HeLa; assay: Cell cycle arrest in human HeLa cells assessed as accumulation at G2/M phase at IC50 after 24 hrs using propidium iodide staining by cytofluorometric analysis; assay type: functional, cell-based
Method in brief: (§2)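 Trypsinized, fixed in ice-cold 70% ethanol then held at −20 °C at least one week. Treated with RNase 100 µg/mL at 37 °C 30 min, stained with PI 40 µg/mL at least 30 min. Flow cytometry on ≥10,000 cells.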

[6] = system: Proteus hauseri; assay: Antibacterial activity against Proteus hauseri ATCC 13315 after 24 hrs by microbroth double dilution method; assay type: functional; settings: ATCC 13315, 24 h; method in brief: as §1
[7] = system: K562; assay: Cytotoxicity against human K562 cells assessed as cell survival after 72 hrs by MTT assay; assay type: functional, cell-based; settings: K562, 72 h
Method in brief: (§3)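 Cells seeded (HeLa 2000, MDA-MB-453 3000, others 5000 per well), treated 24 h later (K562 after 2 h). Five double-diluted final concentrations, 200–12.5 μM, from 10 mM DMSO stocks, in RPMI-1640 with 10% FBS, pH 7.2, 72 h. MTT 4 h at 37 °C, SDS added, A570 read next day. Survival relative to medium control; IC50 from survival curves; triplicate; cisplatin positive control.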

[8] = system: HeLa; assay: Cell cycle arrest in human HeLa cells assessed as accumulation at G2/M phase at 2 time IC50 after 24 hrs using propidium iodide staining by cytofluorometric analysis; assay type: functional, cell-based; method in brief: as §2
[9] = system: MDA-MB-453; assay: Cytotoxicity against human MDA-MB-453 cells assessed as cell survival after 72 hrs by MTT assay; assay type: functional, cell-based; settings: MDA-MB-453, 72 h; method in brief: as §3
[10] = system: HeLa; assay: Induction of apoptosis in human HeLa cells assessed as accumulation at sub-G1 phase after 24 hrs using propidium iodide staining by flow cytometric analysis; assay type: functional, cell-based
[11] = system: Staphylococcus aureus; assay: Antibacterial activity against Staphylococcus aureus ATCC 6538 after 24 hrs by microbroth double dilution method; assay type: functional; settings: ATCC 6538, 24 h; method in brief: as §1
[12] = system: HeLa; assay: Induction of apoptosis in human HeLa cells assessed as accumulation at sub-G1 phase after 24 hrs in presence of caspase-8 inhibitor Z-IETD-FMK using propidium iodide staining by flow cytometric analysis; assay type: functional, cell-based
[13] = system: Candida albicans; assay: Antifungal activity against Candida albicans ATCC 10231 after 24 hrs by microbroth double dilution method; assay type: functional; settings: ATCC 10231, 24 h
[14] = system: Pseudomonas aeruginosa; assay: Antibacterial activity against Pseudomonas aeruginosa ATCC 9027 after 24 hrs by microbroth double dilution method; assay type: functional; settings: ATCC 9027, 24 h; method in brief: as §1
[15] = system: Clostridium sporogenes; assay: Antibacterial activity against Clostridium sporogenes ATCC 19404 after 24 hrs by microbroth double dilution method; assay type: functional; settings: ATCC 19404, 24 h; method in brief: as §1
[16] = system: HeLa; assay: Induction of apoptosis in human HeLa cells assessed as accumulation at sub-G1 phase after 24 hrs in presence of caspase-3 inhibitor Z-DEVD-FMK using propidium iodide staining by flow cytometric analysis; assay type: functional, cell-based
[17] = system: Kocuria rhizophila; assay: Antibacterial activity against Kocuria rhizophila ATCC 9341 after 24 hrs by microbroth double dilution method; assay type: functional; settings: ATCC 9341, 24 h; method in brief: as §1
[18] = system: Aspergillus brasiliensis; assay: Antifungal activity against Aspergillus brasiliensis ATCC 16404 after 24 hrs by microbroth double dilution method; assay type: functional; settings: ATCC 16404, 24 h
[19] = system: Micrococcus luteus; assay: Antibacterial activity against Micrococcus luteus ATCC 4698 after 24 hrs by microbroth double dilution method; assay type: functional; settings: ATCC 4698, 24 h; method in brief: as §1
[20] = system: Escherichia coli; assay: Antibacterial activity against Escherichia coli ATCC 25922 after 24 hrs by microbroth double dilution method; assay type: functional; settings: ATCC 25922, 24 h; method in brief: as §1
[21] = system: MRC5; assay: Cytotoxicity against human MRC5 cells assessed as cell survival after 72 hrs by MTT assay; assay type: cell-based; settings: MRC5, 72 h; method in brief: as §3
[22] = system: Salmonella enterica; assay: Antibacterial activity against Salmonella enterica ATCC 13076 after 24 hrs by microbroth double dilution method; assay type: functional; settings: ATCC 13076, 24 h; method in brief: as §1
[23] = Cytotoxicity against human Fem-X cells assessed as cell survival after 72 hrs by MTT assay; assay type: functional, cell-based; method in brief: as §3
[24] = system: HeLa; assay: Cytotoxicity against human HeLa cells assessed as cell survival after 72 hrs by MTT assay; assay type: functional, cell-based; method in brief: as §3
[25] = system: HeLa; assay: Induction of apoptosis in human HeLa cells assessed as accumulation at sub-G1 phase after 24 hrs in presence of caspase-9 inhibitor Z-LEHD-FMK using propidium iodide staining by flow cytometric analysis; assay type: functional, cell-based
[26] = system: Bacillus subtilis; assay: Antibacterial activity against Bacillus subtilis ATCC 6633 after 24 hrs by microbroth double dilution method; assay type: functional; settings: ATCC 6633, 24 h; method in brief: as §1
[27] = system: A549; assay: Cytotoxicity against human A549 cells assessed as cell survival after 72 hrs by MTT assay; assay type: functional, cell-based; settings: A549, 72 h; method in brief: as §3

| SMILES | MIC [2] [µM] | LC50 [3] [ppm] | MIC [4] [µM] | MIC [6] [µM] | IC50 [7] [µM] | IC50 [9] [µM] | MIC [11] [µM] | MIC [13] [µM] | MIC [14] [µM] | MIC [15] [µM] | MIC [17] [µM] | MIC [18] [µM] | MIC [19] [µM] | MIC [20] [µM] | IC50 [21] [µM] | MIC [22] [µM] | IC50 [23] [µM] | IC50 [24] [µM] | MIC [26] [µM] | IC50 [27] [µM] | other results |
| --- | --- | --- | --- | --- | --- | --- | --- | --- | --- | --- | --- | --- | --- | --- | --- | --- | --- | --- | --- | --- | --- |
| CC1=CCC[C@H]2[C@](C)(CC3=CC(=O)C(N[C@@H](CC(C)C)C(=O)O)=CC3=O)[C@@H](C)CC[C@]12C | – | – | – | – | – | – | – | – | – | – | – | – | – | – | – | – | – | – | – | – | IC50 [1]: > 100 µM |
| CC1=CCC[C@H]2[C@](C)(CC3=CC(=O)C=C(NCCC(=O)O)C3=O)[C@@H](C)CC[C@]12C | 783 (≈ 313 µg/mL) | 84.3 | 12.2 (≈ 4.89 µg/mL) | 393 (≈ 157 µg/mL) | 15.5 | 3.31 | 24.5 (≈ 9.8 µg/mL) | 195 (≈ 77.9 µg/mL) | 783 (≈ 313 µg/mL) | 393 (≈ 157 µg/mL) | 393 (≈ 157 µg/mL) | 782 (≈ 313 µg/mL) | 48.8 (≈ 19.5 µg/mL) | 48.8 (≈ 19.5 µg/mL) | 80.8 | 783 (≈ 313 µg/mL) | 20.2 | 8.87 | 393 (≈ 157 µg/mL) | 26.9 | Activity [5]: Active; Activity [8]: Active; Activity [10]: Active; Activity [12]: inactive; Activity [16]: inactive; Activity [25]: inactive |
| CSCC[C@H](NC1=CC(=O)C=C(C(C)(C)C)C1=O)C(=O)O | 2010 (≈ 626 µg/mL) | 360.2 | 505 (≈ 157 µg/mL) | 2010 (≈ 626 µg/mL) | 88.5 | 151 | 1010 (≈ 313 µg/mL) | 505 (≈ 157 µg/mL) | 2010 (≈ 626 µg/mL) | 2010 (≈ 626 µg/mL) | 2010 (≈ 626 µg/mL) | 2010 (≈ 626 µg/mL) | 505 (≈ 157 µg/mL) | 1010 (≈ 313 µg/mL) | > 200 | 2010 (≈ 626 µg/mL) | 34.8 | 77.4 | 2010 (≈ 626 µg/mL) | > 200 | – |
| CSCC[C@H](NC1=CC(=O)C=C(C[C@]2(C)[C@@H](C)CC[C@]3(C)C(C)=CCC[C@@H]23)C1=O)C(=O)O | 170 (≈ 77.9 µg/mL) | 147.7 | 87.8 (≈ 40.3 µg/mL) | 341 (≈ 157 µg/mL) | 13.6 | 25.6 | 42.4 (≈ 19.5 µg/mL) | < 2.67 | 170 (≈ 77.9 µg/mL) | 170 (≈ 77.9 µg/mL) | 1360 (≈ 625 µg/mL) | 341 (≈ 157 µg/mL) | 42.4 (≈ 19.5 µg/mL) | 42.4 (≈ 19.5 µg/mL) | > 200 | 170 (≈ 77.9 µg/mL) | 19.4 | 13.9 | 170 (≈ 77.9 µg/mL) | 47.3 | Activity [5]: Active; Activity [8]: Active |
